ChEMBL document CHEMBL1123382, “Potential tumor- or organ-imaging agents. 27. Polyiodinated 1,3-disubstituted and 1,2,3-trisubstituted triacylglycerols” (J Med Chem, 1986)
Several values for one entry are separate records, joined by “and”; a condition that tells them apart may be missing. Identical values can stand only once.

Columns and labels:
Rattus norvegicus [1] = assay: Compound was evaluated for the lipid soluble radioactivity extracted from rat plasma at 24 hr after intravenous administration.; type: functional
Method in brief: (§1)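 Liver and plasma taken 0.5 or 24 h after iv dosing of 125I-labeled compound in rats (n = 3-5). Extracted by a modified Folch procedure; value is % lipid (CHCl3/MeOH)-extractable radioactivity ± SEM. Extracts run on TLC in hexane/ethyl acetate 5:2 against unlabeled standard, then 1-cm strips counted to give % parent compound.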

Rattus norvegicus [2] = assay: Biodistribution in Rat heart after 5 minutes of iv administration; per g of tissue; type: ADME, organism-based; settings: in vivo
Method in brief: (§2)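 125I-labeled compound solubilized in normal saline with Tween-20 and given iv to rats, about 5-30 μCi (9-83 μg) per animal. Three to five rats per time point. Rats killed by exsanguination under ether anesthesia at 5 min, 30 min or 24 h. Organs minced, blotted free of blood and counted for radioiodine. Lines with "per g" are % administered dose per gram ± SEM.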

Rattus norvegicus [3] = assay: Liver radioactivity after iv administration of compound (24 h) in rats; type: functional, organism-based
Method in brief: (§3)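 Rats (3-5 per time point) dosed iv with about 5-30 μCi (9-83 μg) of 125I-labeled compound in saline containing Tween-20. Killed by exsanguination under ether at 5 min, 30 min or 24 h. Liver removed, minced, blotted and counted. Values are % administered dose per organ, based on each animal's actual liver weight, ± SEM.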

Rattus norvegicus [4] = assay: Biodistribution in Rat blood after 30 minutes of iv administration; per g of tissue; type: ADME, organism-based; settings: in vivo, 0.5 h; method in brief: as §2
Rattus norvegicus [5] = assay: Biodistribution in Rat lung after 24 hours of iv administration; per g of tissue; type: ADME, organism-based; settings: in vivo; method in brief: as §2
Rattus norvegicus [6] = assay: Compound (125I labeled) was evaluated for the total radioactivity in stacking gel 5 min after intravenous administration.; type: functional
Method in brief: (§4)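 Rat plasma taken 5 or 30 min after iv dosing of 125I-labeled compound (saline/Tween-20) and run on polyacrylamide gel electrophoresis. Gels sectioned and each section gamma-counted. Radioactivity in each band (stacking gel, lipoproteins, albumin, below-albumin) is given as % of total radioactivity applied to the gel.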

Rattus norvegicus [7] = assay: Biodistribution in Rat heart after 30 minutes of iv administration; per g of tissue; type: ADME, organism-based; settings: in vivo, 0.5 h; method in brief: as §2
Rattus norvegicus [8] = assay: Compound (125I labeled) was evaluated for the total radioactivity in albumin at 30 min after intravenous administration.; type: functional; parameters: concentration or dose not given beside the values; method in brief: as §4
Rattus norvegicus [9] = assay: Liver radioactivity after iv administration of compound (5 min) in rats; type: functional, organism-based; method in brief: as §3
Rattus norvegicus [10] = assay: Compound was evaluated for the lipid soluble radioactivity extracted from rat plasma at 0.5 hr after intravenous administration.; type: functional; method in brief: as §1
Rattus norvegicus [11] = assay: Biodistribution in Rat lung after 30 minutes of iv administration; per g of tissue; type: ADME, organism-based; settings: in vivo, 0.5 h; method in brief: as §2
Rattus norvegicus [12] = assay: Evaluated for the total radioactivity in below albumin at 30 min after intravenous administration.; type: functional; method in brief: as §4
Rattus norvegicus [13] = assay: Biodistribution in Rat liver after 5 minutes of iv administration; per g of tissue; type: ADME, organism-based; settings: in vivo; method in brief: as §2
Rattus norvegicus [14] = assay: Compound (125I labeled)was evaluated for the total radioactivity in low-density lipoprotein 5 min after intravenous administration.; type: functional; method in brief: as §4
Rattus norvegicus [15] = assay: Compound was evaluated for the lipid soluble radioactivity extracted from rat liver at 0.5 hr after intravenous administration.; type: functional; method in brief: as §1
Rattus norvegicus [16] = assay: Biodistribution in Rat heart after 24 hours of iv administration; per g of tissue; type: ADME, organism-based; settings: in vivo; method in brief: as §2
Rattus norvegicus [17] = assay: Liver radioactivity after iv administration of compound (30 min) in rats; type: functional, organism-based; method in brief: as §3
Rattus norvegicus [18] = assay: Compound (125I labeled) was evaluated for the total radioactivity in low-density lipoprotein, at 30 min after intravenous administration.; type: functional; method in brief: as §4
Rattus norvegicus [19] = assay: Biodistribution in Rat blood after 24 hours of iv administration; per g of tissue; type: ADME, organism-based; settings: in vivo; method in brief: as §2
Rattus norvegicus [20] = assay: Biodistribution in Rat blood after 5 minutes of iv administration; per g of tissue; type: ADME, organism-based; settings: in vivo; method in brief: as §2
Rattus norvegicus [21] = assay: Compound (125I labeled) was evaluated for the total radioactivity in high-density lipoprotein 5 min after intravenous administration.; type: functional; method in brief: as §4
Rattus norvegicus [22] = assay: (§5) Biodistribution in Rat liver after 30 minutes of iv administration; per g of tissue; type: ADME, organism-based; settings: in vivo, 0.5 h; method in brief: as §2
Rattus norvegicus [23] = assay: Compound (125I labeled) was evaluated for the total radioactivity in stacking gel at 30 min after intravenous administration.; type: functional; method in brief: as §4
Rattus norvegicus [24] = assay: Compound (125I labeled) was evaluated for the total radioactivity in albumin 5 min after intravenous administration.; type: functional; parameters: concentration or dose not given beside the values; method in brief: as §4
Rattus norvegicus [25] = assay: Biodistribution in Rat liver after 24 hours of iv administration; per g of tissue; type: ADME, organism-based; settings: in vivo; method in brief: as §2
Rattus norvegicus [26] = assay: Compound was evaluated for the lipid soluble radioactivity extracted from rat liver at 24 hr after intravenous administration.; type: functional; method in brief: as §1
Rattus norvegicus [27] = assay: Compound (125I labeled) was evaluated for the total radioactivity in high-density lipoprotein, at 30 min after intravenous administration.; type: functional; method in brief: as §4
Rattus norvegicus [28] = assay: Biodistribution in Rat lung after 5 minutes of iv administration; per g of tissue; type: ADME, organism-based; settings: in vivo; method in brief: as §2
Rattus norvegicus [29] = assay: as §5; type: ADME, organism-based; settings: in vivo, 0.5 h; method in brief: as §2; remark: listed apart in the source

`CCCCCCCCCCCCCCCC(=O)OC(COC(=O)Cc1c(I)cc(I)c(N)c1I)COC(=O)Cc1c(I)cc(I)c(N)c1I` showed an Extracted (Rattus norvegicus [1]) of 67%, a Parent compound (Rattus norvegicus [1]) of 60.8% and a Biodistribution (Rattus norvegicus [2]) of 0.64%. It also gave a Radioactivity (Rattus norvegicus [3]) of 10.3, a Biodistribution (Rattus norvegicus [4]) of 2.62% and a Biodistribution (Rattus norvegicus [5]) of 0.13%. For the same compound, the Total radioactivity (Rattus norvegicus [6]) was 18.7%, the Biodistribution (Rattus norvegicus [7]) was 0.32% and the Total radioactivity (Rattus norvegicus [8]) was 3.9%. For the same compound, the Radioactivity (Rattus norvegicus [9]) was 38.8, the Extracted (Rattus norvegicus [10]) was 82.7% and the Parent compound (Rattus norvegicus [10]) was 82.8%. For the same compound, the Biodistribution (Rattus norvegicus [11]) was 0.73%, the Total radioactivity (Rattus norvegicus [12]) was 3.2% and 2.4% and the Biodistribution (Rattus norvegicus [13]) was 0.54% and 5.53%. The Total radioactivity (Rattus norvegicus [14]) was 39%, the Extracted (Rattus norvegicus [15]) was 90.5% and the Parent compound (Rattus norvegicus [15]) was 89.5%. For the same compound, the Biodistribution (Rattus norvegicus [16]) was 0.05%, the Radioactivity (Rattus norvegicus [17]) was 57.2 and the Total radioactivity (Rattus norvegicus [18]) was 35.1%. The Biodistribution (Rattus norvegicus [19]) was 0.12%, the Biodistribution (Rattus norvegicus [20]) was 4.75% and the Total radioactivity (Rattus norvegicus [21]) was 34.7%. The Biodistribution (Rattus norvegicus [22]) was 7.62%, the Total radioactivity (Rattus norvegicus [23]) was 16.6% and the Total radioactivity (Rattus norvegicus [24]) was 4.5%. For the same compound, the Biodistribution (Rattus norvegicus [25]) was 0.11% and 1.39%, the Extracted (Rattus norvegicus [26]) was 80.1% and the Parent compound (Rattus norvegicus [26]) was 68.8%. It also gave a Total radioactivity (Rattus norvegicus [27]) of 42%, a Biodistribution (Rattus norvegicus [28]) of 1.13% and a Biodistribution (Rattus norvegicus [29]) of 7.62%.
